Activity calls are given as the source filed them. No cut-off for these calls is given here.

The subject of data set [1] is Influenza A virus. In words: Antiviral activity against Influenza A virus (A/Puerto Rico/8/1934(H1N1)) infected in C57BL/6J mouse assessed as increase in mouse survival at 8 mg/mouse/day, ip qd treated up to day 2 starting at 5 to 10 mins post infection measured at day 12. The class given is functional, organism-based. Summed up:
(§1)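 Intranasal A/PR/8/34 challenge at 500 PFU in female C57BL/6J mice, 5–6 weeks old, under ketamine/xylazine. Dosing was i.p. once daily on days 0, 1 and 2, starting 5–10 min post-inoculation; 1 mg/mouse is 50 mg/kg and 8 mg/mouse is 400 mg/kg. There were 10 mice per group, with saline vehicle. Survival and body weight were scored daily, with 20% weight loss as the mortality endpoint.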

In data set [2] the test system is Influenza A virus. In words: Antiviral activity against Influenza A virus (A/Puerto Rico/8/1934(H1N1)) infected in C57BL/6J mouse assessed as recovery of weight loss at 8 mg/mouse/day, ip qd […] starting at 5 to 10 mins post infection measured up to day 12. Format: functional, organism-based.
For data set [3], the system named is Influenza A virus. In words: Antiviral activity against Influenza A virus (A/Puerto Rico/8/1934(H1N1)) infected in C57BL/6J mouse assessed as decrease in viral load in bronchoalveolar lavage at 8 mg/mouse/day, ip qd treated up to day 2 starting at 5 to 10 mins post infection relative to control. Format: functional. Summed up: (§2)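 Female C57BL/6J mice, 5–6 weeks old, were anaesthetised with ketamine/xylazine (43/5 mg/kg) and inoculated intranasally with A/PR/8/34 at 500 PFU. Treatment was i.p. once daily on days 0, 1 and 2, starting 5–10 min after inoculation; 1 mg/mouse is 50 mg/kg and 8 mg/mouse is 400 mg/kg. BAL infectious titre was measured by plaque assay against saline-treated mice.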

Data set [4] in a line: Selectivity index, ratio of CC50 for MDCK cells to IC50 for pandemic Influenza A virus (A/Netherlands/602/09(H1N1)) infected in MDCK cells at MOI of 10^-3 after 18 hrs. The class given is toxicity, cell-based. Conditions: dog, read-out: Ratio CC50/IC50.
The next data set has as its system MDCK. In words: Inhibition of nucleoprotein/polymerase acidic protein (1 to 27 residues) interaction in Influenza A virus (A/WSN/1933 (H1N1)) infected in MDCK cells by Western blot analysis. Format: cell-based. Summed up:
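MDCK cells were infected with A/WSN/33 at MOI 2 for 18 h and lysed in PBS with protease inhibitors and 0.5% NP40 by freezing; nucleic acids were not digested. Streptavidin beads loaded with 250 µM biotinylated PA(1-27) were incubated with the lysate 18 h at 4 °C, with or without compound. Bound NP was detected by anti-NP monoclonal western blot.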
In general terms: A western blot detects proteins with antibodies after separation by electrophoresis.

A short description of data set [5]: Safety index, ratio of compound CC50 to naproxen CC50 for MDCK cells by MTT assay. Format: ADME, cell-based, Canis lupus familiaris. Particulars: dog.
For data set [6], the system named is Influenza A virus. In words: Stabilization of Influenza A virus nucleoprotein assessed as melting temperature at 5 to 15 uM measured for 10 mins.
The nature of data set [7]: Cytotoxicity against MDCK cells assessed as reduction in cell viability after 48 hrs by trypan blue staining based method. On the set-up: species or system Canis lupus familiaris. Conditions: dog. Summed up: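 MDCK cells, 3.2 x 10^5 per well, were grown 24 h and then exposed to serial compound dilutions under the same conditions as the MTT test. At 48 h, cells were washed, trypsinised and stained with Trypan blue, and viable and dead cells were counted by phase-contrast microscopy.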

The subject of data set [8] is Influenza A virus. The data set can be described thus: Antiviral activity against pandemic Influenza A virus (A/Netherlands/602/09(H1N1)) infected in MDCK cells at MOI of 10^-3 assessed as decrease in viral load after 18 hrs by immunofluorescence analysis. Format: functional, organism-based.
A short description of data set [9]: Selectivity index, ratio of CC50 for human A549 cells to IC50 for Influenza A virus (A/Udorn/1972 (H3N2)) after 18 hrs. Format: toxicity. Conditions: read-out: Ratio CC50/IC50.
Data set [10] in a line: Selectivity index, ratio of CC50 for MDCK cells to IC50 for Influenza A virus (A/Udorn/1972 (H3N2)) infected in MDCK cells at MOI of 2 after 18 hrs. Format: toxicity, cell-based. Conditions: dog, read-out: Ratio CC50/IC50.
Data set [11] deals with Influenza A virus. The data set can be described thus: Antiviral activity against Influenza A virus (A/Puerto Rico/8/1934(H1N1)) infected in C57BL/6J mouse assessed as decrease in viral load in bronchoalveolar lavage at 1 mg/mouse/day, ip qd treated up to day 2 starting at 5 to 10 mins post infection relative to control. The class given is functional. Summed up:
as §2

For data set [12], the system named is Influenza A virus. The data set can be described thus: microbe, parasite or virus in culture. Particulars: MDCK, 18 h.
For data set [13], the system named is Influenza A virus. Conditions: 50 uM.
A short description of data set [14]: Cytotoxicity against human A549 cells assessed as reduction in cell viability after 48 hrs by MTT assay. The class given is cell-based. Put shortly:
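Cells were seeded at 3.2 x 10^5 per well and kept 1 day at 37 °C in MEM without serum. Serial compound dilutions were added and cells incubated a further 48 h. The MTT read-out was absorbance at 550 nm minus 650 nm, and CC50 was taken from a dose-response fit.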
(In general: Formazan colour is commonly taken as a measure of viable cells.)

Data set [15] has as its system Influenza A virus. In words: Antiviral activity against Influenza A virus (A/Udorn/1972 (H3N2)) infected in human A549 cells assessed as decrease in viral load after 18 hrs by immunofluorescence analysis. Conditions: A549, 18 h. Format: functional, organism-based. Summed up: (§3)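 MDCK or A549 cells, 0.32 x 10^6 per well, were held 24 h serum-free to 80% confluence and then infected at MOI 2. Compound (0.1–500 µM) or vehicle was added right after virus adsorption. At 18 h, viral NP was read by immunofluorescence and corrected for cell number by DAPI. Runs were in triplicate, repeated at least twice, and IC50 came from a dose-response fit.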

For data set [16], the system named is Influenza A virus. The data set can be described thus: Antiviral activity against Influenza A virus (A/Puerto Rico/8/1934(H1N1)) infected in C57BL/6J mouse assessed as recovery of weight loss at 1 mg/mouse/day, ip qd treated up to day 2 starting at 5 to 10 mins post infection measured up to day 12 relative to control. The class given is functional. Summed up:
as §1

Data set [17] in a line: Selectivity index, ratio of CC50 for MDCK cells to IC50 for Influenza A virus (A/WSN/1933(H1N1)) infected in MDCK cells at MOI of 10^-3 after 48 hrs. Format: toxicity, cell-based. Conditions: dog, read-out: Ratio CC50/IC50.
Data set [18] deals with Influenza A virus. The data set can be described thus: Inhibition of Influenza A virus nucleoprotein/polymerase acidic protein (1 to 27 residues) complex formation at 100 nM by surface plasmon resonance analysis. Summed up: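 Biotinylated PA(1-27) was captured on the chip at about 1500 RU, with a scrambled peptide on the same chip at similar RU. NP (12–2500 nM), alone or as NP-DNA complex, was injected with or without compound up to 50 µM. Running buffer was 20 mM Tris-HCl pH 7.4, 300 mM NaCl, 0.005% P20, at 25 °C and 30 µl/min. Regeneration used guanidinium chloride then 10 mM NaOH.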
In general terms: SPR reads the build-up and loss of mass on a sensor chip optically.

Data set [19] is described as follows: Cytotoxicity against MDCK cells assessed as reduction in cell viability after 24 to 72 hrs by MTT assay. Particulars: dog.
Data set [20] concerns Influenza A virus. The data set can be described thus: Antiviral activity against Influenza A virus (A/WSN/1933(H1N1)) infected in MDCK cells at MOI of 10^-3 assessed as decrease in viral load after 48 hrs by crystal violet staining-based plaque assay. Format: functional, organism-based. Put shortly:
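Serum-starved MDCK cells, 0.32 x 10^6 per well, were infected with A/WSN/33 at MOI 10^-3 (multi-cycle). Compound (0.1–500 µM) or vehicle was added immediately after adsorption. After 48 h, titres in clarified supernatant were read by plaque assay with crystal violet. Runs were in triplicate, repeated at least twice, and IC50 came from a dose-response fit.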

A short description of data set [21]: Selectivity index, ratio of CC50 for MDCK cells to IC50 for Influenza A virus (A/WSN/1933(H1N1)) infected in MDCK cells at MOI of 2 after 18 hrs. Particulars: dog, read-out: Ratio CC50/IC50. Format: toxicity, cell-based.
Data set [22] is described as follows: Binding affinity to Influenza A virus nucleoprotein by surface plasmon resonance analysis.
Data set [23] relates to Influenza A virus. The data set can be described thus: Antiviral activity against Influenza A virus (A/WSN/1933(H1N1)) infected in MDCK cells at MOI of 2 assessed as decrease in viral load after 18 hrs by immunofluorescence analysis. The class given is functional, organism-based. Put shortly:
as §3

In data set [24] the test system is Influenza A virus. In words: Stabilization of Influenza A virus nucleoprotein assessed as melting temperature at 5 to 15 uM measured for 5 mins. Put shortly:
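Recombinant NP, over 80% monomeric, was used at 5–15 µM with compound at a 1:1 ratio in 20 mM Tris pH 7.4, 50 mM NaCl. Mean size was followed by dynamic light scattering (10 scans over 5 min per point) while heating at 1 °C/min up to 70–80 °C. Tm was taken from the maximum of the first-derivative curve, and analyses were done in triplicate.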

Data set [25] is described as follows: Binding affinity to biotin labelled Influenza A virus nucleoprotein by surface plasmon resonance analysis.
The next data set concerns A549. In words: Downregulation of COX2 level in human A549 cells infected with Influenza A virus at MOI of 2 at 100 uM after 18 hrs in presence of gamma-ATP by immunofluorescence analysis. Conditions: a549, 18 h. The class given is cell-based. Summed up: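 A549 cells were pretreated with compound for 30 min, then either infected with IAV at MOI 2 for 18 h or activated with 100 µM γ-ATP for 1 h with or without compound. Cells were fixed in 3% PFA and permeabilised with 0.1% triton. COX2 was immunostained overnight with a primary antibody and detected with an Alexa 647 secondary.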

Data set [26] deals with Influenza A virus. The data set can be described thus: Antiviral activity against Influenza A virus (A/Udorn/1972 (H3N2)) infected in MDCK cells at MOI of 2 assessed as decrease in viral load after 18 hrs by immunofluorescence analysis. Format: functional, organism-based. Put shortly:
as §3

For the compound `CCOC(=O)C1=C[C@@H](OC(CC)CC)[C@H](NC(C)=O)[C@@H](N)C1` [OSELTAMIVIR], the result with Influenza A virus [1] was Active. Also, in the data set on Influenza A virus [2], the outcome was inactive. For the same compound, in the data set with Influenza A virus [3], the “fold change (FC)” value is 260.
Usually CC50 stands for the concentration that lowers cell viability or growth by half. What is called IC50 is the point on the concentration scale where inhibition reaches its midpoint. For `COc1ccc2cc(-c3c(C(=O)O)cc(Oc4ccc(N)cc4)cc3C(=O)O)ccc2c1`, in data set [4], the selectivity ratio at 18 h was 619. Also, the “inhibition (active/not active)” value with MDCK is “Active”. Besides, the selectivity ratio in data set [5] was found to be 10. In the data set with Influenza A virus [6], the Tm fell in the range of 38 to 47 °C. Further, the CC50 at 48 h in [7] is no less than 10000 µM. Besides, the IC50 in the data set on Influenza A virus [8] came to 21 µM.
Usually Ki stands for the equilibrium dissociation constant of an inhibitor or competing ligand from its target. Read a high Ki as weaker binding. In the case of `COc1ccc2cc([C@H](C)C(=O)O)ccc2c1` [NAPROXEN], the values for the selectivity ratio at 18 h in data set [9], in data set [10] and in data set [21] were 12.5, 12 and 14, respectively. Further, in the data set on Influenza A virus [11], the “fold change (FC)” value came to 2. Moreover, the IC50 worked out at 120 µM in the data set with Influenza A virus [12], 112 µM with Influenza A virus [15], 16 µM in the data set with Influenza A virus [20] and 100 µM in the data set with Influenza A virus [23]. Moreover, the inhibition entry with Influenza A virus [13] and in the data set with Influenza A virus [18] was “inactive” each time. Besides, the results for the CC50 at 48 h in data set [14] and in data set [7] were 1400 µM and 1000 µM, respectively. Besides, the Activity in the data set with Influenza A virus [16] came out at 85%. The “inhibition (active/not active)” value in the data set on MDCK was “inactive”. Moreover, in [17], the selectivity ratio at 48 h came out at 87. For the same compound, the CC50 in data set [19] is 1400 µM. In the data set on Influenza A virus [6], the Tm came out at 41 °C. Also, the affinity in [22], expressed as Ki, was 0.25 µM.
As for `COc1ccc2cc(C(CC(=O)O)CC(=O)O)ccc2c1`, the “inhibition (active/not active)” value in the data set on MDCK was “inactive”. Also, in the data set with Influenza A virus [24], the Tm lay within 25 to 45 °C. This compound yielded a Ki in data set [25] of 0.8 µM.
For the compound `COc1ccc2cc(-c3c(C(=O)[O-])ccc(Oc4ccc(N)cc4)c3C(=O)[O-])ccc2c1.[Na+].[Na+]`, the selectivity ratio at 18 h is 706 in [9], 923 in data set [10], 17100 in [4] and 923 in data set [21]. The Activity entry in the data set on A549 is on record as “Non-Toxic”. For the same compound, the IC50 in the data set with Influenza A virus [15] came out at 17 µM; in the data set on Influenza A virus [20], 1.3 µM; in the data set with Influenza A virus [26], 13 µM; in the data set with Influenza A virus [23], 13 µM; with Influenza A virus [8], 0.7 µM. Moreover, the “inhibition (active/not active)” value with MDCK was “Active”. For the same compound, the selectivity ratio in data set [5] is 10. Moreover, the selectivity ratio at 48 h in data set [17] stood at 9230. For the same compound, in the data set with Influenza A virus [6], the Tm stood at 48 °C. The CC50 at 48 h in [7] was no less than 10000 µM. In [22], this compound returned a Ki of 0.03 µM.

The values are drawn from ChEMBL document CHEMBL4196106, “From Naproxen Repurposing to Naproxen Analogues and Their Antiviral Activity against Influenza A Virus” (J Med Chem, 2018).
